These results are taken from ChEMBL document CHEMBL1136404, “Synthesis and biological evaluation of new UDP-GalNAc analogues for the study of polypeptide-alpha-GalNAc-transferases” (Bioorg Med Chem Lett, 2003).

The inhibition is the change of the read-out against control, counted positive when it falls. Higher therefore signals a strong effect.

Assay [1] can be described thus: Inhibitory activity against GalNAc transferase 1 at a concentration of 1000 uM. An outline of the steps:
(§1)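 Bovine ppGalNAc-T1 (EC 2.4.1.41), secreted 6His-tagged protein from baculovirus-infected insect cells, Ni-NTA purified (0.5 U/mg). Stopped with ice-cold water; glycopeptide recovered on C18 cartridge, eluted with methanol, scintillation counted. Inhibition reported as relative %.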

Assay [2] can be described thus: Inhibitory activity against GalNAc transferase 1 at a concentration of 20 uM. An outline of the steps: as §1
Assay [3] can be described thus: Inhibitory activity against GalNAc transferase 1 at a concentration of 200 uM. An outline of the steps: as §1

Each structure is given as a SMILES string.

Take `COC1C(CO)OC(OP(=O)(O)OP(=O)(O)OC[C@H]2OC(n3ccc(=O)[nH]c3=O)[C@H](O)[C@@H]2O)C(NC(C)=O)C1O` (some centres not stated): the inhibition in assay [1] came out at 72%; in assay [2], 0%; in assay [3], 7%.
`COCC1OC(OP(=O)(O)OP(=O)(O)OC[C@H]2OC(n3ccc(=O)[nH]c3=O)[C@H](O)[C@@H]2O)C(NC(C)=O)C(O)C1O` (some centres not stated): the inhibition in assay [1] came out at 76%; in assay [2] it was 0%; in assay [3], 17%.
`CC(=O)N[C@@H]1[C@H](OP(=O)(O)OP(=O)(O)OC[C@H]2O[C@@H](n3ccc(=O)[nH]c3=O)[C@H](O)[C@@H]2O)O[C@@H](CO)[C@H](O)[C@H]1O`: the inhibition turned out to be 79% in assay [1], 0% in assay [2] and 39% in assay [3].
In the same order, the values of `COC1C(O)C(CO)OC(OP(=O)(O)OP(=O)(O)OC[C@H]2OC(n3ccc(=O)[nH]c3=O)[C@H](O)[C@@H]2O)C1NC(C)=O` (some centres not stated) are 74%, 0% and 30%.
